In the library only some 3.8% were active in any assay of this set; here they are far more common.
KCNQ1 block: blocks the human KCNQ1 potassium channel. B-score at 10 µM. actives 1.3% (n = 310,000). CHO-K1 KCNQ1, FluxOR thallium flux fluorescence; hits give high values;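 active = compounds whose thallium flux B-score, printed positive for inhibition, exceeds three library SD while starting fluorescence stays within three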;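 also: channel opened by potassium depolarization with thallium stimulus after 20 min compound exposure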
KCNK9 block: blocks the human KCNK9 two-pore domain potassium channel | Q9NPC2 | HEK293 KCNK9, FluxOR thallium flux fluorescence; hits give low values | B-score at 10 µM | actives 1.2% (n = 310,000);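 active = ratio B-score over 3 SD below the library mean, with starting fluorescence within 5 SD of its mean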;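 also: negative B-score means less thallium flux so channel inhibition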
Target sequence (Q9NPC2 whole entry, looked up, the tested form may be a part): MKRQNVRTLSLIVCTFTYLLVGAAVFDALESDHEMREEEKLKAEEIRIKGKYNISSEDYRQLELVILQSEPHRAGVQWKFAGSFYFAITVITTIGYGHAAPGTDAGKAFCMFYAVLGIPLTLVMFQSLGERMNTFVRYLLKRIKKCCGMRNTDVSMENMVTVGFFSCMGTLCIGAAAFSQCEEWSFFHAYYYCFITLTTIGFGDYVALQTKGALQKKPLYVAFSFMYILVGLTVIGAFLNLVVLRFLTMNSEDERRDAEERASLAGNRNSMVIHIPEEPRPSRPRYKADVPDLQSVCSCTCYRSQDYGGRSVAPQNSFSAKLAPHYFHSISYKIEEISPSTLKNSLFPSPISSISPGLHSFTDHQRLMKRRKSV
hERG rescue: hERG (human) protection from proarrhythmic block; Q12809; CHO-hERG, FluxOR thallium flux, dofetilide IC70 present; activation (rescue from dofetilide block), less the hit threshold, % at 10 µM; actives 0.51% (n = 310,000);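 active = activation above the mean of controls blocked by dofetilide plus 5 SD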;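 also: thallium influx through hERG after potassium depolarization seen as dye fluorescence rise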
KCNK3 inh: human KCNK3 channel inhibition, primary screen. CHO-KCNK3 thallium flux, FluxOR fluorescence; hits give low values. B-score at 10 µM. actives 0.84% (n = 340,000);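 active = B-score under library mean minus 4 SD, starting fluorescence ratio at most library mean plus 5 SD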;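 also: more negative B-score means stronger inhibition of thallium flux through KCNK3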
Kir21 inh: blocks the mouse Kir2.1 inward-rectifier potassium channel | HEK293-Kir2.1, FluxOR thallium flux fluorescence; hits give low values | AID 1672 | P35561 | B-score at 10 µM | actives 0.85% (n = 310,000);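 active = fluorescence ratio B-score at or below minus 3 SD of library scores, with starting-brightness B-score within 2 SD, cut at about -4.2 in these data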;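 also: channel flux triggered by added potassium and thallium sulfate stimulus; B-score of peak minus minimum fluorescence over baseline after thallium stimulus; more negative B-score means stronger Kir2.1 block with less thallium influx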
KCNQ1 act: potentiators or activators of human KCNQ1 potassium channel; P51787; CHO-K1 KCNQ1, thallium flux FluxOR fluorescence; hits give high values; B-score at 10 µM; actives 0.35% (n = 310,000); AID 2648;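 active = fluorescence ratio B-score, a plate-corrected score, at least three library SD, with initial intensity B-score within 5 SD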
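Assay system: CHO-K1 cells stably expressing KCNQ1. Medium: assay buffer for compound exposure, DMSO matched across wells. Timing: 37 °C overnight plating, 90-min dark dye load, 20-min compound pretreatment. Signal: kinetic FluxOR fluorescence, 10 s baseline plus 110 s post-stimulus.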
Hits are given with their value; 0 = inactive; - = no result given.

SMILES	KCNQ1 block	KCNK9 block	hERG rescue	KCNK3 inh	Kir21 inh	KCNQ1 act
Cc1ccc(NC(=O)CSCC(=O)NCCc2ccccc2)cc1	0	0	0	0	0	0
COCCCn1c(SCC(=O)N2CCc3ccccc32)nnc1-c1ccco1	0	0	0	0	0	0
CC(C)(C)n1nnnc1C(c1ccncc1)N1CCN(c2ccc(O)cc2)CC1 (stereo not drawn)	0	0	0	0	0	0
CN1CCCC(OC(=O)c2cccc(Cl)c2)C1 (stereo not drawn)	0	0	0	0	0	0
Cc1cc(N2CCOCC2)n2nc(C)c(-c3ccccc3Cl)c2n1	0	0	0	0	0	0
Nc1c(C(=O)CSc2nnc(Nc3ccc(F)cc3)s2)c(=O)[nH]c(=O)n1C1CC1	-	-	-	0	-	-
COC(=O)C1=CN(Cc2cccs2)C=C(C(=O)OC)C1c1cccc(Cl)c1	0	-7.9	0	0	0	0
CN(C)c1ccc(C(=O)Nc2ccc(S(=O)(=O)Nc3nccs3)cc2)cc1	0	0	0	0	0	0
COc1ccc(CNCc2cccc(OC)c2OC)cc1Br	0	0	0	0	-5.02	0
O=C(CNC(=O)c1ccc(F)cc1)NCc1ccc(Cl)cc1	0	0	0	0	0	0
O=C(N/N=C\c1c(O)ccc2ccccc12)c1ccc(S(=O)(=O)N2CCCCC2)cc1	6	0	0	0	0	0
CC(C)(C)c1ccc(-c2cn(-c3ccc(Br)cc3)c3[n+]2CCCS3)cc1	7	0	0	0	0	0
O=C(NN=Cc1ccc(Cl)cc1Cl)C1CC1	-	-	-	0	-	-
Cc1ccc(C(C#N)c2ccc3c(C(F)(F)F)cc(C(F)(F)F)nc3n2)cc1 (stereo not drawn)	0	0	10.3	0	0	43
COc1ccc(CCN(C)C(=O)c2cc(S(=O)(=O)N3CCCCCC3)ccc2OC)cc1OC	0	0	0	0	0	0
CC(=O)N=C1SC2CS(=O)(=O)CC2N1Cc1ccc(C)cc1 (stereo not drawn)	0	0	0	0	0	0
COc1c(N2CCNC(C)C2)c(F)cc2c(=O)c(C(=O)O)cn(C3CC3)c12 (stereo not drawn)	0	0	0	-	0	0
Cc1nc(NC(=O)CSc2nnnn2Cc2ccccc2)sc1C	0	0	5.0	0	0	0
O=C(c1sc2ccccc2c1Cl)N(Cc1ccccc1Cl)C1CCS(=O)(=O)C1 (stereo not drawn)	0	-6.79	0	0	0	0
Cc1nc(N2CCOCC2)c2c(C)c(C(=O)Nc3ccccc3Cl)sc2n1	0	0	0	0	0	0
Cc1cc(C(=O)COC(=O)CNC(=O)c2ccco2)c(C)n1Cc1ccco1	0	0	0	0	0	0
CCOc1ccccc1NC(=O)C(=O)CC(=O)c1ccc(OC)cc1	0	0	15	0	0	14
CCc1ccc(O)c(CNCCNCc2cc(CC)ccc2O)c1	0	0	0	0	-11	0
Cc1ccc(Cl)cc1NC(=S)N/N=C/c1cccc2ccccc12	0	0	8.5	0	0	11
CC(OC(=O)CCc1cc(C(C)(C)C)c(O)c(C(C)(C)C)c1)C(=O)NC1CC1 (stereo not drawn)	0	0	0	0	-4.3	0
SMILES	KCNQ1 block	KCNK9 block	hERG rescue	KCNK3 inh	Kir21 inh	KCNQ1 act
CC(NCCOc1ccccc1F)C(=O)Nc1ccc(S(N)(=O)=O)cc1 (stereo not drawn)	0	0	0	0	0	0
COc1cc(NC(=O)CN2CCN(c3ccccc3O)CC2)c(C)cc1[N+](=O)[O-]	0	0	0	0	0	0
O=C(CNC(=O)c1ccccc1)NCc1ccc(Cl)cc1	0	0	28	0	0	18
O=C(CN1CCOCC1)Nc1ccccc1Sc1ccccc1	0	0	0	0	-6.3	0
Cc1cccc(CC(=O)N2CCN(C(=O)c3ccco3)CC2)c1	0	0	0	0	0	0
O=C1OCC2=C1C(c1ccc(F)cc1)Sc1ccccc1N2 (stereo not drawn)	0	0	6.0	0	0	0
CC(=O)c1ccc(N=Nc2c(C)[nH]n(-c3ccccc3)c2=O)cc1	6	0	0	0	0	0
COc1ccccc1NC(=S)NC1CCC(CC2CCC(NC(=S)Nc3ccccc3OC)CC2)CC1 (stereo not drawn)	0	0	0	0	0	0
